This is an account of results in ChEMBL document CHEMBL1144934, “Efficacious and orally bioavailable thrombin inhibitors based on a 2,5-thienylamidine at the P1 position: discovery of N-carboxymethyl-d-diphenylalanyl-l-prolyl[(5-amidino-2-thienyl)methyl]amide” (J Med Chem, 2003).

A short description of series [1]: Bioavailability in rat. The series is classed as ADME, organism-based. As to conditions: in vivo.
Series [2] can be described thus: Steady state volume of distribution (Vdss) was determined after intravenous dosing at 10 mg/kg in rat. Also on record: dose 10 mg/kg, route intravenous. The conditions noted are these: in vivo, read-out: Vdss. The series is classed as ADME, organism-based. An outline of the steps:
(§1)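 Male Sprague–Dawley rats (250–300 g), femoral artery and vein cannulated under light ether anesthesia; after recovery, 10 mg/kg given via femoral vein. Arterial blood sampled at 0, 1, 5, 15, 30, 60, 90, 120, 180, 240 min, collected into heparinized tubes, deproteinized with 2 volumes methanol, centrifuged; supernatant analyzed by HPLC (0.1% TFA/acetonitrile 81:19).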

Series [3] can be described thus: Clearance value was determined after intravenous dosing at 10 mg/kg in rat. The series is classed as ADME, organism-based. Also on record: dose 10 mg/kg, route intravenous. The conditions noted are these: in vivo. In short, it runs like this:
as §1

Series [4] is described as follows: Area under curve (AUC) was determine after intravenous dosing at 10 mg/kg. The series is classed as ADME, organism-based. Set-up: dose 10 mg/kg, route intravenous. The conditions noted are these: in vivo.
Another series addresses Prothrombin (Homo sapiens, UniProt P00734). Kind of series: In vitro inhibition constant (Ki) against human thrombin.
The nature of series [5]: Half life of compound was determined after intravenous dosing at 10 mg/kg in rat. The series is classed as ADME, organism-based. Set-up: dose 10 mg/kg, route intravenous. The conditions noted are these: in vivo. In short, it runs like this:
as §1

In series [6] the test system is Rattus norvegicus. The series is described as follows: Ex vivo activated clotting time was measured in rat plasma at 1 mg/kg. The series is classed as functional.
The species named for series [7] is Rattus norvegicus. Kind of series: Ex vivo concentration of inhibitor to double the activated clotting time was measured in rat plasma. The series is classed as functional.
The test system of series [8] is Rattus norvegicus. The series is described as follows: In vivo inhibition of thrombus formation in thromboplastin-induced deep vein thrombosis (DVT) rat model after iv bolus dosing at 1 mg/kg. The series is classed as functional.
Series [9] is filed under the species Rattus norvegicus. Kind of series: In vitro concentration of inhibitor to double the activated partial thromboplastin time was evaluated in rat. The series is classed as functional.
Series [10] is described as follows: In vitro metabolic stability was determined using liver S9 fraction from monkey at initial concentration of 20 uM. The series is classed as ADME, subcellular. As to conditions: simiiformes, read-out: Recovery. In short, it runs like this:
(§2)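 Liver S9 (9000g supernatant of homogenate in Tris-acetate pH 7.4, KCl, EDTA) from rat, dog, monkey (pooled, n = 2) or human (n = 2); 20 µM final compound with NADPH generating system and S9 6.72 mg/mL in 100 mM phosphate pH 7.4, 37 °C. Samples methanol-deproteinized, HPLC; recovery after 30 min reported; no-NADPH control.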

A short description of series [11]: In vitro metabolic stability was determined using liver S9 fraction from rat at initial concentration of 20 uM. As to conditions: read-out: Recovery. The series is classed as ADME. An outline of the steps:
as §2

A short description of series [12]: Area under curve (AUC) was determined after intravenous dosing at 10 mg/kg in rat. Also on record: dose 10 mg/kg, route intravenous. The series is classed as ADME, organism-based. As to conditions: in vivo. An outline of the steps:
as §1

Series [13] is described as follows: In vitro metabolic stability was determined using liver S9 fraction from dog at initial concentration of 20 uM. The conditions noted are these: read-out: Recovery. The series is classed as ADME, Canis lupus familiaris. In short, it runs like this: as §2
Series [14] in a line: Maximal plasma concentration in rats after 30 mg/kg oral dose. The series is classed as ADME, organism-based. Also on record: dose 30 mg/kg, route oral. The conditions noted are these: rat.
A short description of series [15]: In vitro metabolic stability was determined using liver S9 fraction from human at initial concentration of 20 uM. The series is classed as ADME. The conditions noted are these: liver S9 fraction, read-out: Recovery. An outline of the steps:
as §2

Series [16] is described as follows: Area under curve (AUC) was measured after oral dosing at 30 mg/kg in rat. As to conditions: in vivo. The series is classed as ADME, organism-based. Set-up: dose 30 mg/kg, route oral.

Compound `N=C(N)c1csc(CNC(=O)[C@@H]2CCCN2C(=O)[C@H](NCC(=O)O)C(c2ccccc2)c2ccccc2)n1` showed a bioavailability in [1] of 21%. Moreover, the Vd in series [2] turned out to be 0.189 L/kg. In [3], this compound showed a clearance of 6 mL/min/kg. In addition, the AUC in series [4] was 29100 ng·h/mL. This compound also gave a Ki on Prothrombin of 0.64 nM. Besides, the half-life in series [5] is 50 min.

As for `CC1CNc2c(cccc2S(=O)(=O)N[C@@H](CCCNC(=N)N)C(=O)N2CC[C@@H](C)C[C@@H]2C(=O)O)C1` (stereo partly drawn) [ARGATROBAN], the ACT with Rattus norvegicus [6] is 1.9. Also, the “Concentration to double activated clotting time” value (from here on “Concentration”) in the series listed under Rattus norvegicus [7] was found to be 1.97 µM. Besides, in the series on Rattus norvegicus [8], the inhibition in vivo at 1 mg/kg amounted to 82%. Moreover, the APTT in the series filed under Homo sapiens worked out at 0.57 µM; in the series listed under Rattus norvegicus [9], 2.5 µM.

With `COC(=O)N[C@@H](C(=O)N1CCC[C@H]1C(=O)NCc1csc(C(=N)N)c1)C(c1ccccc1)c1ccccc1`, the remaining at 20 µM in series [10] was below 10%; in [11] it was 49%; in [13] it was 83%; in [15] it was 13%. In series [1], this compound had a bioavailability of 7%. The Vd in series [2] amounted to 0.23 L/kg. The compound also had an AUC in [12] of 102000 ng·h/mL. The compound also came in with a clearance in series [3] of 1.7 mL/min/kg. For the same compound, the ACT in the series on Rattus norvegicus [6] was determined as 3.7. Besides, in the series listed under Rattus norvegicus [7], the “Concentration” value stood at 6.86 µM. This compound registered an inhibition in vivo at 1 mg/kg in the series with Rattus norvegicus [8] of 98%. Moreover, on Prothrombin, affinity was put at a Ki of 0.6 nM. Further, the APTT in the series listed under Homo sapiens is 0.37 µM; in the series listed under Rattus norvegicus [9] it was 5.2 µM. The concentration in series [14] peaked (Cmax) at 8600 ng/mL. For the same compound, the half-life in series [5] was 45 min.

As for `N=C(N)c1ccc(CNC(=O)[C@@H]2CCCN2C(=O)[C@H](NS(N)(=O)=O)C(c2ccccc2)c2ccccc2)cc1`, the remaining at 20 µM amounted to 87% in series [10], 90% in series [11], 93% in series [13] and 92% in series [15]. In addition, the bioavailability in [1] was 8%. In [2], the Vd worked out at 0.297 L/kg. For the same compound, the AUC is 19700 ng·h/mL in series [12] and 4530 ng·h/mL in [16]. In addition, in series [3], the clearance is 8.6 mL/min/kg. The ACT in the series with Rattus norvegicus [6] was 11. Also, in the series listed under Rattus norvegicus [7], the “Concentration” value was found to be 1.23 µM. The compound also showed an inhibition in vivo at 1 mg/kg in the series with Rattus norvegicus [8] of 100%. The values for the APTT in the series filed under Homo sapiens and in the series listed under Rattus norvegicus [9] were 0.14 µM and 1.24 µM, respectively. The compound also registered a Cmax in series [14] of 2800 ng/mL. This compound gave a half-life in series [5] of 45 min.

Broadly, the bioavailability is the share of a dose that reaches the circulation, judged against a reference dose that is usually intravenous. The term clearance denotes a measure of how efficiently the substance is removed, as volume per time. The AUC is the area under the concentration-time curve, a measure of exposure. A word on the Ki: it is the dissociation constant of the complex between target and ligand, obtained from inhibition or displacement. By half-life is commonly meant the time in which the quantity being followed falls by half. By inhibition in vivo is commonly meant the percentage by which the read-out fell short of the control. Usually Cmax stands for the highest concentration seen after dosing.
